Assay results as given in article PMC4936951 (Molecular pharmaceutics, 2016).
Several values for one entry are separate records, joined by “and”; a condition that tells them apart may be missing. Equal values may be shown once. Read-outs that look alike come from different tables or passages of the source.

Key:
HCT 116/δOR cells = format: cell-based, human
Method in brief: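 HCT 116/δOR cells (DMEM/F12, 10% calf serum, 1% pen/strep) on glass-bottom dishes, PBS-rinsed, exposed to 2.5 nM agent in Fluorobrite DMEM at 37°C, 5% CO2. Imaged every 30 s for 15 min; then rinsed and imaged in fresh medium, 4 fields every 10 min to 24 h (40× oil, Cy5, 1.5 s). Per-cell ROI intensity×area gave cytoplasm and membrane (total minus cytoplasm) fluorescence; 11–25 cells/day, three days.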

[1] = system: δOR+ (HCT 116/δOR) and δOR− (HCT 116) tumor xenografts; experiment: Dose determination by in vivo fluorescence imaging of bilateral tumor xenografts; set-up: species or system nu/nu mice; conditions: 50 nmol/kg i.v., 24 h post-administration
Method in brief: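 Female nu/nu mice received 8×10^6 cells, HCT 116 in the left flank and HCT 116/δOR in the right, and were imaged after 1 week. Dose given by tail-vein i.v. injection. Animals imaged immediately to confirm injection, then at 24 h, on an IVIS 200. Agent stored in dark aliquots at −80°C; animals kept in a dark chamber. Autofluorescence ratio taken from radiance in identical ROIs on background-subtracted Cy5 and autofluorescence images.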

[2] = system: δOR+ (HCT 116/δOR) and δOR− (HCT 116) tumor xenografts; format: in vivo, athymic nude female mice; conditions: for Rate of uptake, Slope × 10^7 / Rate of clearance, Slope × 10^7: linear regression, n=5
Method in brief: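 Athymic nude female mice carried bilateral xenografts of 8×10^6 HCT 116 (left) and HCT 116/δOR (right) cells, grown to mean 500 mm3 by caliper (length×width²/2). Single i.v. dose of 4.5 nmol/kg. IVIS 200 Cy5 imaging at 3, 9, 15, 30, 45 min and 1.5, 3, 6, 12, 18, 24, 48, 72, 96, 168 h. Readout after background subtraction and pre-injection autofluorescence correction: ROI mean surface radiance in efficiency units.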

[3] = system: tumors and organs (spleen, pancreas, liver, kidneys, GI tract, heart, lungs); experiment: Ex vivo biodistribution by fluorescence imaging of excised tumors and organs; format: in vivo, mice; conditions: 4.5 nmol/kg
Method in brief: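 Separate group of bilateral HCT 116 / HCT 116/δOR xenograft mice given 4.5 nmol/kg. At 0, 7.5 min, 15 min, 45 min, 3 h, 6 h, 24 h and 48 h: imaged in vivo, then euthanized. Tumors, spleen, pancreas, liver, kidneys, GI tract, heart and lungs excised and fluorescence-imaged ex vivo. Animals kept in low light after dosing.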

[4] = system: HCT 116/δOR (positive) and HCT 116/RFP (negative) DWC tumors; experiment: Intravital confocal microscopy in dorsal skinfold window chamber; format: in vivo, mouse
Method in brief: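 Dorsal skinfold window chamber mice carrying HCT 116/δOR or HCT 116/RFP tumors received 45 nmol/kg via tail vein. Confocal imaging with 25× lens, 3570 pixels/min: continuous for 30 min, including 1, 1.5, 2 and 5 min frames, then further time points up to 24 h. Mean intensity ROIs placed in the vessel interior, in adjacent tumor tissue, and over tumor across time.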

δ-opioid receptor = conditions: read-out: Ki (binding affinity); δ-opioid receptor antagonist; cited from earlier work
[5] = 45 nmol/kg via tail vein, δOR negative tumor vessel

Dmt-Tic-Lys(Cy5)-OH [Dmt-Tic-Cy5]
maximum ratio of fluorescence inside (cytoplasm)/outside (cell membrane) (HCT 116/δOR cells; 2.5 nM): 1.69 | time to observed cell-surface labeling after addition of ligand (HCT 116/δOR cells; 2.5 nM): ~ 2 min and 2 min | period of gradual tumor cell internalization (HCT 116/δOR cells; after addition of agent): 6 h and ~ 7 h and 7 h | fold of enhancement (FOE) δOR+ tumor relative to δOR− tumor [1]: 5 fold | time of clearance from δOR− tumor (nearly pre-injection levels) ([2]; 4.5 nmol/kg i.v.): ≤ 6 h | time of maximum fluorescence in δOR− tumor ([2]; 4.5 nmol/kg i.v.): 15 min | time of maximum fluorescence signal in δOR+ tumor ([2]; 4.5 nmol/kg i.v.): 3 h | time of systemic clearance ([2]; 4.5 nmol/kg i.v., based on clearance from negative tumor): ≤ 6 h | enhancement in positive tumor relative to negative tumor ([2]; 4.5 nmol/kg, from 30 min to 96 h post-administration): > 3 fold | Mean FOE (+ tumor/− tumor) ([2]; 4.5 nmol/kg, time 0.15 h): 2.7 | Mean FOE (+ tumor/− tumor) ([2]; 4.5 nmol/kg, time 0.25 h): 2.7 | Mean FOE (+ tumor/− tumor) ([2]; 4.5 nmol/kg, time 0.50 h): 3.2 | Mean FOE (+ tumor/− tumor) ([2]; 4.5 nmol/kg, time 0.75 h): 4.5 | Mean FOE (+ tumor/− tumor) ([2]; 4.5 nmol/kg, time 1 h): 6.5 | Mean FOE (+ tumor/− tumor) ([2]; 4.5 nmol/kg, time 3 h): 9.7 | Mean FOE (+ tumor/− tumor) ([2]; 4.5 nmol/kg, time 6 h): 17.5 | Mean FOE (+ tumor/− tumor) ([2]; 4.5 nmol/kg, time 12 h): 13.5 | Mean FOE (+ tumor/− tumor) ([2]; 4.5 nmol/kg, time 18 h): 26.7 | Mean FOE (+ tumor/− tumor) ([2]; 4.5 nmol/kg, time 24 h): 20.6 | Mean FOE (+ tumor/− tumor) ([2]; 4.5 nmol/kg, time 48 h): 8.9 | Mean FOE (+ tumor/− tumor) ([2]; 4.5 nmol/kg, time 72 h): 10.8 | Mean FOE (+ tumor/− tumor) ([2]; 4.5 nmol/kg, time 96 h): 5.6 | Mean FOE (+ tumor/− tumor) ([2]; 4.5 nmol/kg, time 168 h): 1.8 | ratio of enhancement in target positive tumors ([2]; maintained from 6 h to 24 h post-administration): approximately 20 fold | Rate of uptake, Slope × 10^7 ([2]; δOR+ tumor, 0 to 0.75 h): 264 Efficiency/h | Rate of clearance, Slope × 10^7 ([2]; δOR+ tumor, 3 to 96 h): −1.45 Efficiency/h | Rate of uptake, Slope × 10^7 ([2]; δOR− tumor, 0 to 0.25 h): 211 Efficiency/h | Rate of clearance, Slope × 10^7 ([2]; δOR− tumor, 0.25 to 24 h): −14.6 Efficiency/h | fluorescence signal in heart, lungs, GI tract, spleen and pancreas (ex vivo) [3]: minimal to no fluorescence signal | time of decrease to pre-injection levels in kidney and liver (ex vivo) ([3]; n=5): ≤ 24 h | time of highest fluorescence signal in kidney and liver (ex vivo) ([3]; n=5): 15 min | time of clearance from tumor vasculature [4, 5]: ≤ 2 min | time to peak intensity in tumor vasculature [4, 5]: ≤ 1 min | time of highest fluorescence intensity in negative tumor (intravital) ([4]; 45 nmol/kg, HCT 116/RFP DWC tumor): 10 min | time of highest fluorescence intensity in positive tumor (intravital) ([4]; 45 nmol/kg, HCT 116/δOR DWC tumor): 30 min | time of clearance of fluorescence from negative tumor (intravital) ([4]; 45 nmol/kg, positive tumor still strong signal): ≤ 24 h | Ki (δ-opioid receptor): 3 nM
